Experimental data published in BindingDB's records for doi:10.1016/s0960-894x(03)00042-8 (Merck Frosst Centre For Therapeutic Research, 2003).

Molecular target: Prostaglandin E2 receptor EP4 subtype (Homo sapiens, UniProt P35408)
Test: Binding affinity towards EP4 receptor expressed in HEK293 ebna cells recombinantly expressing the corresponding human prostanoid cDNAs
How it was run: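 Competition binding used membrane preparations, not intact cells, from HEK293ebna cells expressing each recombinant human prostanoid receptor cDNA.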

Sequence of Prostaglandin E2 receptor EP4 subtype (P35408 whole entry): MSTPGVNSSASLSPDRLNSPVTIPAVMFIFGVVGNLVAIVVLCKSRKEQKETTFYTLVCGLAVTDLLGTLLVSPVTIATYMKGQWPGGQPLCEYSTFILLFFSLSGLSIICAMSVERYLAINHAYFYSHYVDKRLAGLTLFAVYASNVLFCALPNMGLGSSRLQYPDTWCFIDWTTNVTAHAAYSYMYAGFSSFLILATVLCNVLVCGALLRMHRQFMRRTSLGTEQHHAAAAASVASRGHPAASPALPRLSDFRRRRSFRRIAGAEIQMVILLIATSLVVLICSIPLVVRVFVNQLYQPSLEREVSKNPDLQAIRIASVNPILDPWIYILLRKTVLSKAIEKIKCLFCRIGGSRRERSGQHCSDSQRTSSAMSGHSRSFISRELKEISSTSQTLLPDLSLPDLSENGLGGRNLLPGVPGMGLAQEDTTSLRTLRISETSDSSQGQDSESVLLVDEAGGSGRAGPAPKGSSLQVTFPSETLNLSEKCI

Ki: 2.5 nM
Compound: O=C1CC[C@H](/C=C/[C@H](O)Cc2ccccc2)N1CCCCCCc1nnn[nH]1
